Laboratory results published in PMC8103725 (FASEB BioAdvances, 2021).
Blank lines part the entries; values can stand above or below the molecule they belong to.

Tests used:
[1] = target: HEG1–KRIT1 interaction (EGFP‐KRIT1 FERM domain binding to HEG1 cytoplasmic tail on beads) (Homo sapiens, UniProt O00522); assay: Flow cytometry bead assay for the HEG1–KRIT1 FERM domain interaction; details: for inhibition of the HEG1–KRIT1 interaction: result in words
[2] = test system: PARD3 binding to HEG1 cytoplasmic tail; assay: PARD3 pulldown assay with HEG1 matrix; design: species or system human; details: HUVEC lysates, 35 μM compound
In short: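 Clarified lysate (600 μg) was rotated overnight at 4°C with 20 μL neutravidin agarose carrying HEG1 wild‑type (1274–1381) or ΔYF (1274–1379) tail. Incubations contained DMSO, 35 μM test compound or 35 μM 2‑hydroxy‑1‑naphthoic acid. After three washes, bound PARD3 was detected by SDS–PAGE immunoblot with rabbit polyclonal anti‑PARD3.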

hCMEC/D3 cells [3] = assay: qPCR of KLF4 and KLF2 mRNA in hCMEC/D3 cells; format: cell-based, human; details: 50 μM, 4 h
In short: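 Test compound came from a 10 mM DMSO stock, rotated 30 min at RT before use. hCMEC/D3 cells (passages 30–37, collagen‑coated, EGM‑2 MV, 37°C/5% CO2) were treated at the indicated doses (12 h dose–response) or over a time course, versus DMSO. RNA was extracted with TRIzol, and 1 µg was reverse‑transcribed with SuperScript III. qPCR used actin normalization and 2−ΔΔCT. Results are relative to vehicle ± SEM: n=3 t test, or n=4 one‑way ANOVA.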

hCMEC/D3 cells [4] = assay: Propidium iodide staining, cell viability; format: cell-based, human; details: 50 μM, 24 h, vs vehicle
In short: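 hCMEC/D3 cells were treated with test compound or the same DMSO concentration, then resuspended in PBS with 1% BSA and stained with propidium iodide. Samples were analysed by flow cytometry, counting PI‑positive cells as dead. Results are percentage viable cells ± SEM, n=3, one‑way ANOVA.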

HUVEC = assay: Genome‐wide RNA sequencing of HUVEC; format: cell-based, human; details: same conditions as HKi2, vs vehicle; data not shown
In short: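 HUVEC (passages 4–7) were grown on fibronectin in complete EGM‑2 at 37°C, 5% CO2, then given 75 μM test compound or DMSO for 24 h. Only RNA with RIN >8 was used; 400 ng went into TruSeq stranded mRNA libraries. Libraries were sequenced on HiSeq2500 (SR100, 30 million reads), mapped to GRCh release 96 with Hisat2, and analysed for differential expression with EdgeR.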

[5] = test system: klf2a expression in arterial and venous endothelium; assay: Zebrafish klf2a reporter Tg; format: in vivo; details: 4 μM, 4 h from 26 hpf
In short: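 Tg(klf2a:H2B‑EGFP);Tg(kdrl:mCherry) embryos were exposed to test compound dissolved in fish egg water. At 30 hpf they were paralysed with tricaine and imaged by confocal microscopy. Nuclear EGFP intensity in vasculature was measured on nuclei outlined through Z, seven nuclei per embryo. Each experiment used two treated and two control embryos; two independent experiments were analysed.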

hCMEC/D3 cells [6] = assay: Western blot of pAkt‐S473 and total Akt in hCMEC/D3 cells; format: cell-based, human; details: for effect on Akt phosphorylation induced by HKi2: with HKi2 50 μM, MK‐2206 20 μM, LY294002 10 μM
In short: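 hCMEC/D3 cells were treated with 50 μM test compound or DMSO and washed twice in ice‑cold HBSS. They were lysed in RIPA (50 mM Tris pH 7.5, 150 mM NaCl, 1% NP‑40, 0.5% deoxycholate, 0.1% SDS, 2 mM EDTA, 50 mM NaF) with protease/phosphatase inhibitors and 1 mM Na3VO4. Lysates were spun at 20,000xg for 15 min at 4°C, resolved on 4–12% gels, and immunoblotted for phospho‑Akt Ser473 (1:250) and total Akt. Data are mean ± SEM.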

[7] = Aqueous solubility in assay buffer; format: physicochemical; details: assay buffer conditions

Chain of HEG1–KRIT1 interaction (EGFP‐KRIT1 FERM domain binding to HEG1 cytoplasmic tail on beads) (O00522 417-736): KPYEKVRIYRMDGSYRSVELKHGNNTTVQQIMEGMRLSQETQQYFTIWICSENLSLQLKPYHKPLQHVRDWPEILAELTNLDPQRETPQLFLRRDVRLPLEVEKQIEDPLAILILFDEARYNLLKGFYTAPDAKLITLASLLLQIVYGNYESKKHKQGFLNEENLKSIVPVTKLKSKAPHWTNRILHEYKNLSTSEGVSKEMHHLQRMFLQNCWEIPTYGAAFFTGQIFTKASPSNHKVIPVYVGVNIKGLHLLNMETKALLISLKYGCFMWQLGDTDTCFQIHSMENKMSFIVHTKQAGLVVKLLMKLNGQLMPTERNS

- inhibition of the HEG1–KRIT1 interaction [1]: no inhibition
Structure (SMILES): O=Cc1nccc2ccccc12 [Compound 8]

- IC50 ([1]; IC50, competition, 70 nM EGFP‐KRIT1 FERM domain, 150 nM HEG1 on the beads): ~10 µM
- aqueous solubility [7]: poor solubility
Structure (SMILES): CC(NC(=O)c1ccccc1/N=C/c1c(O)ccc2ccccc12)c1ccccc1 (centres unmarked) [HKi1, Sirtinol]

Further lines, the molecule ahead of its results:

Structure (SMILES): O=Cc1cc(-c2ccccc2)ccc1O [Compound 6]
- inhibition of the HEG1–KRIT1 interaction [1]: moderate inhibition activity

Structure (SMILES): O=C(O)c1c(O)ccc2ccccc12 [Compound 9, 2‐hydroxy‐1‐naphthoic acid]
- inhibition of the HEG1–KRIT1 interaction [1]: does not block KRIT1 binding to HEG1
- PARD3 binding to HEG1 [2]: no effects
- KLF2 mRNA levels (hCMEC/D3 cells [3]): did not elevate
- KLF4 mRNA levels (hCMEC/D3 cells [3]): did not elevate
- cell viability (hCMEC/D3 cells [4]): no statistical difference
- effects on HUVECs gene expression by RNA‐Seq (HUVEC): no significant effects
- nuclear EGFP (klf2a reporter) in arterial and venous endothelium [5]: no effects
- Akt phosphorylation (pAkt‐S473) (hCMEC/D3 cells [6]; 50 μM, 4 h): did not elevate Akt activity

Structure (SMILES): O=c1cc(N2CCOCC2)oc2c(-c3ccccc3)cccc12 [LY294002]
- effect on Akt phosphorylation induced by HKi2 (hCMEC/D3 cells [6]): prevented an increase in Akt signaling

Structure (SMILES): NC1(c2ccc(-c3nc4ccn5c(=O)[nH]nc5c4cc3-c3ccccc3)cc2)CCC1 [MK‐2206]
- effect on Akt phosphorylation induced by HKi2 (hCMEC/D3 cells [6]): prevent the increase in Akt phosphorylation
